Common to all, as to assay type: functional
In assay [1] the test system is HaCaT. Description: Anti-inflammatory activity in human HaCaT cells assessed as inhibition of LPS-induced IL-6 production at 12.5 uM after 24 hrs by ELISA relative to LPS alone. An outline of the steps:
(§1)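 HaCaT keratinocytes (DMEM, 4 g/L glucose, 10% FBS, 1% pen-strep) seeded 5 × 10^3 cells/well and allowed to adhere 24 h. Compounds added for 1 h alone, then with E. coli LPS (5 μg/mL) for 24 h. IL-6 or TNF-α measured in supernatants by ELISA (pg/mL) and expressed as % inhibition vs LPS alone. Indomethacin 10 μM served as reference. Mean ± SEM, n = 3.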

In assay [2] the test system is HaCaT. Description: Anti-inflammatory activity in human HaCaT cells assessed as inhibition of LPS-induced IL-6 production at 25 uM after 24 hrs by ELISA relative to LPS alone. In short, it runs like this: as §1
Assay [3] concerns HaCaT. As to the kind of experiment: Anti-inflammatory activity in human HaCaT cells assessed as inhibition of LPS-induced IL-6 production at 50 uM after 24 hrs by ELISA relative to LPS alone. In short, it runs like this:
as §1

The subject of assay [4] is HaCaT. As to the kind of experiment: Anti-inflammatory activity in human HaCaT cells assessed as inhibition of LPS-induced TNF-alpha production at 50 uM after 24 hrs by ELISA relative to LPS alone. In short, it runs like this:
as §1

The subject of assay [5] is HaCaT. As to the kind of experiment: Anti-inflammatory activity in human HaCaT cells assessed as inhibition of LPS-induced TNF-alpha production at 25 uM after 24 hrs by ELISA relative to LPS alone. In short, it runs like this: as §1
Assay [6] has as its system HaCaT. As to the kind of experiment: Anti-inflammatory activity in human HaCaT cells assessed as inhibition of LPS-induced TNF-alpha production at 12.5 uM after 24 hrs by ELISA relative to LPS alone. In short, it runs like this: as §1
Assay [7] has as its system HaCaT. Description: Anti-inflammatory activity in human HaCaT cells assessed as inhibition of LPS-induced nitrotyrosine production at 50 uM after 24 hrs by FACS analysis relative to LPS alone. In short, it runs like this:
(§2)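 Cells were HaCaT seeded at 5 × 10^3 cells/well and pretreated with compound 1 h, then exposed to LPS (5 μg/mL) for 24 h. They were collected, PBS-washed, fixed 20 min and permeabilized 30 min, then stained 1 h with anti-nitrotyrosine antibody plus fluorescent secondary. Fluorescence was read by flow cytometry and expressed as % inhibition vs LPS alone. Mean ± SEM, n = 3.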

Assay [8] deals with HaCaT. Description: Anti-inflammatory activity in human HaCaT cells assessed as inhibition of LPS-induced nitrotyrosine production at 25 uM after 24 hrs by FACS analysis relative to LPS alone. In short, it runs like this: as §2
Assay [9] concerns HaCaT. As to the kind of experiment: Anti-inflammatory activity in human HaCaT cells assessed as inhibition of LPS-induced nitrotyrosine production at 12.5 uM after 24 hrs by FACS analysis relative to LPS alone. In short, it runs like this: as §2
The test system of assay [10] is HaCaT. As to the kind of experiment: Anti-inflammatory activity in human HaCaT cells assessed as inhibition of LPS-induced claudin-1 expression at 50 uM after 24 hrs by FACS analysis (rvb = 31.19 +/- 0.77).
The subject of assay [11] is HaCaT. As to the kind of experiment: Anti-inflammatory activity in human HaCaT cells assessed as inhibition of LPS-induced claudin-1 expression at 25 uM after 24 hrs by FACS analysis (rvb = 31.19 +/- 0.77).
The subject of assay [12] is HaCaT. Description: Anti-inflammatory activity in human HaCaT cells assessed as inhibition of LPS-induced claudin-1 expression at 12.5 uM after 24 hrs by FACS analysis (rvb = 31.19 +/- 0.77).
Assay [13] deals with HaCaT. As to the kind of experiment: Anti-inflammatory activity in human HaCaT cells assessed as inhibition of LPS-induced occluding expression at 50 uM after 24 hrs by FACS analysis (rvb = 30.17 +/- 5.98).
Assay [14] concerns HaCaT. Description: Anti-inflammatory activity in human HaCaT cells assessed as inhibition of LPS-induced occluding expression at 25 uM after 24 hrs by FACS analysis (rvb = 30.17 +/- 5.98).
In assay [15] the test system is HaCaT. Description: Anti-inflammatory activity in human HaCaT cells assessed as inhibition of LPS-induced occluding expression at 12.5 uM after 24 hrs by FACS analysis (rvb = 30.17 +/- 5.98).

Take `CC1=C(CCC2=CC(O)OC2=O)[C@@]2(C)CC[C@@H](O)C(C)(C)[C@@H]2CC1=O` (stereo not given in full): the inhibition at 12.5 µM in assay [1] is 56%; in assay [6] it was 68%; in assay [9], 30%. Also, the results for the inhibition at 25 µM in assay [2], in [5] and in assay [8] were 70.5%, 70.5% and 37%, respectively. Also, the inhibition at 50 µM turned out to be 76% in assay [3], 73.5% in assay [4] and 58.7% in assay [7]. Further, the Flu intensity in [10] stood at 22.83; in assay [11] it was 13.14; in assay [12], 5.01; in assay [13] it was 25.71; in assay [14], 13.83; in assay [15], 10.27.

For the compound `C[C@@H]1C(=O)C[C@H]2C(C)(C)[C@H](O)CC[C@]2(C)[C@@]1(O)CCc1ccoc1`, the inhibition at 12.5 µM in [1] is 48%; in assay [6], 37%; in [9] it was 6.33%. In addition, the inhibition at 25 µM in [2] came out at 64.5%; in assay [5], 62.5%; in [8], 30.5%. Also, the inhibition at 50 µM in [3] was found to be 69.5%; in assay [4], 65%; in assay [7], 46.3%. The Flu intensity stood at 36.5 in assay [10]; 30.04 in assay [11]; 19.29 in [12]; 32.27 in [13]; 24.34 in [14]; 17.8 in assay [15].

Turning to `COC1C=C(CCC2=C(C)C(=O)C[C@H]3C(C)(C)[C@H](O)CC[C@]23C)C(=O)O1` (stereo not given in full), the inhibition at 12.5 µM in assay [1] was found to be 65.5%; in [6], 52%; in [9] it was 0.5%. The results for the inhibition at 25 µM in assay [2], in [5] and in [8] were 74%, 68% and 29.5%, respectively. The figures for the inhibition at 50 µM in assay [3], in [4] and in [7] were 74.5%, 72% and 59.3%, respectively. For the same compound, the Flu intensity in assay [10] is 27.21; in assay [11], 20.46; in assay [12] it was 16.74; in [13], 34.73; in assay [14] it was 22.64; in assay [15] it was 18.46.

With `CC(=O)O[C@@H]1CC[C@@]2(C)[C@@H](C(=O)[C@H](O)[C@@H](C)[C@]2(O)CCc2ccoc2)C1(C)C`, the values for the inhibition at 12.5 µM in assay [1], in assay [6] and in assay [9] were 73.5%, 15.6% and 9%, respectively. The inhibition at 25 µM in assay [2] stood at 77%; in assay [5] it was 62%; in assay [8] it was 42.7%. In addition, the inhibition at 50 µM in assay [3] is 80.5%; in [4], 68%; in [7] it was 56.3%. Moreover, the Flu intensity in [10] is recorded as 26.08; in assay [11] it was 16.35; in [12], 14.96; in assay [13], 22.88; in assay [14], 16.06; in assay [15], 10.89.

Take `CO[C@@H]1C[C@]2(CC[C@@]3(O2)[C@H](C)C(=O)C[C@H]2C(C)(C)[C@H](O)CC[C@@]23C)CO1`: the inhibition at 12.5 µM came out at 63% in [1], 44% in assay [6] and 0% in assay [9]. The figures for the inhibition at 25 µM in [2], in assay [5] and in assay [8] were 71.5%, 62.5% and 21%, respectively. For the same compound, the inhibition at 50 µM in assay [3] came out at 76.5%; in assay [4] it was 68%; in [7], 39.3%. Further, the Flu intensity in [10] is 33.58; in assay [11] it was 22.52; in assay [12], 13.55; in assay [13], 24.77; in assay [14] it was 18.59; in [15], 8.82.

Take `CC(=O)OC[C@@]1(C)[C@H](O)CC[C@]2(C)C(CCc3ccoc3)=C(C)C(=O)C[C@@H]12`: the inhibition at 12.5 µM in [1] worked out at 66.5%; in assay [6], 0%; in [9] it was 0%. Further, the inhibition at 25 µM amounted to 67% in assay [2], 25% in [5] and 44% in [8]. In addition, the inhibition at 50 µM in assay [3] came to 73.5%; in assay [4] it was 44%; in assay [7] it was 58.3%. Besides, the Flu intensity in assay [10] came out at 17.12; in assay [11] it was 14.18; in assay [12] it was 6.86; in assay [13], 31.34; in assay [14], 19.18; in assay [15], 13.27.

In the case of `CC(=O)OC[C@@]1(C)[C@H](O)CC[C@]2(C)C(CCC3=CC(O)OC3=O)=C(C)C(=O)C[C@@H]12` (stereo not given in full), the inhibition at 12.5 µM is 44.5% in assay [1], 35% in assay [6] and 3.67% in assay [9]. For the same compound, the inhibition at 25 µM was found to be 49.5% in assay [2], 47.5% in assay [5] and 43% in [8]. Moreover, the inhibition at 50 µM stood at 73.5% in assay [3], 56.5% in assay [4] and 61.7% in assay [7]. In addition, the Flu intensity is reported as 34.13 in [10]; 20.73 in assay [11]; 14.41 in assay [12]; 32.25 in [13]; 21.77 in assay [14]; 12.54 in assay [15].

Consider `CO[C@H]1C[C@]2(CC[C@@]3(O2)[C@H](C)C(=O)[C@@H](O)[C@H]2C(C)(C)[C@H](O)CC[C@@]23C)CO1`, for which the inhibition at 12.5 µM in assay [1] was found to be 38.5%; in assay [6] it was 44%; in [9] it was 0%. The inhibition at 25 µM in [2] stood at 68.5%; in assay [5] it was 55%; in assay [8] it was 15%. Also, the inhibition at 50 µM stood at 78% in assay [3], 65% in [4] and 38% in [7]. Besides, the Flu intensity in assay [10] was 31.45; in assay [11] it was 22.27; in assay [12] it was 14.39; in assay [13], 35.8; in assay [14] it was 23.48; in [15], 18.89.

In the case of `CO[C@@H]1C[C@@]2(CC[C@@]3(O2)[C@H](C)C(=O)C[C@H]2C(C)(C)[C@H](O)CC[C@@]23C)C(=O)O1`, the figures for the inhibition at 12.5 µM in [1], in [6] and in assay [9] were 75%, 41.5% and 14.3%, respectively. Further, the inhibition at 25 µM came to 75.5% in assay [2], 50.5% in assay [5] and 40% in [8]. For the same compound, the figures for the inhibition at 50 µM in assay [3], in assay [4] and in assay [7] were 76.5%, 56.5% and 57.5%, respectively. For the same compound, the Flu intensity is listed as 32.36 in [10]; 24.86 in [11]; 8.09 in assay [12]; 25.11 in [13]; 18.73 in assay [14]; 9.09 in [15].

(Values after ChEMBL document CHEMBL4665743, “Labdane-Type Diterpenes from the Aerial Parts of Rydingia persica: Their Absolute Configurations and Protective Effects on LPS-Induced Inflammation in Keratinocytes” (2020).)
